Measured values taken from article PMC7237122 (OncoTargets and therapy, 2020).

Columns and labels:
[1] = test system: SMMC-7721 cells; assay: MTT analysis of SMMC-7721 cells; format: cell-based
Outline: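 SMMC-7721 cells (Shanghai Institute of Cell Biology) were incubated with test extract or compounds, and growth was read by MTT. Mean ± standard error; ANOVA, P<0.05.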

[2] = test system: IL-6; assay: H22-tumor-bearing mice: IL-6 ELISA of serum and tumor; format: in vivo; conditions: for IL-6 concentration, tumor ELISA: tumor tissue, compared with model group
Outline: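 Male Kunming mice (20~22 g) bearing H22 tumors (100~150 mm3 at day 7, 10~12/group) were dosed 8 days: test agents ip 100 mg/kg or po 400/720 mg/kg daily, or 5-Fu ip 200 mg/kg twice weekly. Mice were fasted 16 h and ether-euthanised. IL-6 was measured by ELISA in eye-collected blood and in liquid-nitrogen-frozen tumor tissue. Mean ± standard error; ANOVA.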

[3] = test system: H22-tumor-bearing mice; assay: H22-tumor-bearing mice: tumor size, tumor weight, HE staining; format: in vivo; conditions: for tumor inhibition rate (TIR), tumor weight: 5-Fu ip 200 mg/kg twice a week, SOLB ip 100 mg/kg once daily, 8 days; for tumor size: H22-tumor-bearing mice, compared with model group
Outline: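 In H22-inoculated male Kunming mice (tumors 100~150 mm3, randomised 10~12/group), treatment ran 8 days (daily test agents; 5-Fu twice weekly). Tumor size was measured by Vernier calipers. Tumors were excised after a 16 h fast and ether euthanasia. Inhibition rate was taken from mean tumor indices of drug versus model groups. Tissue was fixed overnight in 4% buffered paraformaldehyde for HE. Mean ± standard error; ANOVA.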

[4] = test system: ALT and AST; assay: H22-tumor-bearing mice: liver function; format: in vivo; conditions: blood of H22-tumor-bearing mice, compared with model group
Outline: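 H22 ascites cells were injected into male Kunming mice; tumors of 100~150 mm3 at 7 days were randomised (10~12/group) against saline model and uninoculated normal groups. Test agents were given daily for 8 days (ip 100 mg/kg; po 400 or 720 mg/kg). After a 16 h fast, blood was taken from the eyes for ALT and AST. Mean ± standard error; ANOVA.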

[5] = test system: H22-tumor-bearing mice; assay: H22-tumor-bearing mice: tolerability; format: in vivo; conditions: for mice analyzed / mice in group: 5-Fu ip 200 mg/kg twice a week, SOLB ip 100 mg/kg once daily, 8 days
Outline: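 Animals bearing 7-day H22 tumors (male Kunming, 10~12/group) were treated once daily 09:00–10:00 for 8 days (test agents ip or po); 5-Fu ip 200 mg/kg was given twice weekly. Appearance and behaviour were observed, and diarrhea, irritation and emaciation were recorded. Body weight was followed over therapy. Liver was fixed overnight in 4% buffered paraformaldehyde for HE.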

[6] = test system: JAK2, Tyr705-p-STAT3, Ser725-p-STAT3; assay: H22-tumor-bearing mice: Western blotting of tumor tissue; format: in vivo; conditions: compared with model group
[7] = test system: SMMC-7721 cells; assay: Hochest apoptosis test in SMMC-7721 cells; format: cell-based; conditions: concentration not given
Outline: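 Apoptosis in SMMC-7721 cells exposed to test extract or compounds was assessed by Hoechst staining per kit instructions. Mean ± standard error; ANOVA.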

Molecule: OC[C@H]1O[C@@H](O[C@@H]2OC=C[C@H]3[C@H](O)[C@@H]4O[C@]4(CO)[C@@H]23)[C@H](O)[C@@H](O)[C@@H]1O [CAT, catalpol]
- growth of SMMC-7721 cells (MTT) [1]: no obvious effects

Molecule: COc1cc(/C=C/C(=O)CC(=O)/C=C/c2ccc(O)c(OC)c2)ccc1O [CUR, curcumin]
- growth of SMMC-7721 cells (MTT) [1]: could inhibit the growth of SMMC-7721 cells in a dose-dependent manner

Molecule: O=c1[nH]cc(F)c(=O)[nH]1 [5-Fu, 5-fluorouracil]
- IL-6 concentration, serum ELISA [2]: increasing not decreasing IL-6
- IL-6 concentration, tumor ELISA [2]: higher than the model group
- tumor inhibition rate (TIR), tumor weight [3]: 91.94%
- tumor size [3]: the smallest
- HE staining of tumor tissue ([3]; chromatin condensation and nuclear shrinkage, compared to model group): good
- liver function: ALT and AST levels [4]: the best
- mice analyzed / mice in group [5]: 10/12
- appearance and behavior (adverse reactions) ([5]; therapeutic period): diarrhea and alopecia, their appetite was poor
- weights of mice ([5]; therapeutic period): steadily increased during the therapeutic period except in the 5-Fu group
- protein expressions of JAK2, Tyr705-p-STAT3, Ser725-p-STAT3 (Western) [6]: could inhibit protein expressions of JAK2, Tyr705-p-STAT3, and Ser725-p-STAT3

Molecule: O=C1C[C@@H](c2ccc(O[C@@H]3O[C@H](CO)[C@@H](O)[C@H](O)[C@H]3O)cc2)Oc2cc(O)ccc21 [LIQ, liquiritin]
- growth of SMMC-7721 cells (MTT) [1]: no obvious effects

Molecule: O=C(O)/C=C/c1ccc(O)c(O)c1 [CAF, caffeic acid]
- growth of SMMC-7721 cells (MTT) [1]: no obvious effects

Molecule: demethoxycurcumin
- growth of SMMC-7721 cells (MTT) [1]: could inhibit the growth of SMMC-7721 cells in a dose-dependent manner

Molecule: schisandrol A [SOLA]
- effect on apoptosis (Hochest), pure compounds [7]: not good

Molecule: COc1cc2c(c(OC)c1OC)-c1c(cc3c(c1OC)OCO3)C[C@H](C)[C@@](C)(O)C2 [SOLB, schisandrol B]
- IL-6 concentration, serum ELISA [2]: less than 5-Fu but more than DWYG extract
- IL-6 concentration, tumor ELISA [2]: less than in the model group
- growth of SMMC-7721 cells (MTT) [1]: could inhibit the growth of SMMC-7721 cells in a dose-dependent manner
- tumor inhibition rate (TIR), tumor weight [3]: 34.98%
- tumor size [3]: effective but not better than 5-Fu
- effect on apoptosis (Hochest), pure compounds [7]: an active ingredient of DWYG extract
- liver function: ALT and AST levels [4]: effective
- mice analyzed / mice in group [5]: 12/12
- protein expressions of JAK2, Tyr705-p-STAT3, Ser725-p-STAT3 (Western) [6]: could inhibit protein expressions of JAK2, Tyr705-p-STAT3, and Ser725-p-STAT3

Molecule: COc1cc2c(c(OC)c1OC)-c1c(cc3c(c1OC)OCO3)CC(C)C(C)C2 (stereo not shown) [SCHB, schisandrin B]
- growth of SMMC-7721 cells (MTT) [1]: could inhibit the growth of SMMC-7721 cells in a dose-dependent manner

Molecule: schisantherin A [SINA]
- growth of SMMC-7721 cells (MTT) [1]: could inhibit the growth of SMMC-7721 cells in a dose-dependent manner

Molecule: O=C(/C=C/c1ccc(O)cc1)CC(=O)/C=C/c1ccc(O)cc1 [BIS, bisdemethoxycurcumin]
- growth of SMMC-7721 cells (MTT) [1]: could inhibit the growth of SMMC-7721 cells in a dose-dependent manner

Molecule: deoxyschizandrin
- growth of SMMC-7721 cells (MTT) [1]: could inhibit the growth of SMMC-7721 cells in a dose-dependent manner
- effect on apoptosis (Hochest), pure compounds [7]: not good

Molecule: O=C(/C=C/c1ccc(O)c(O)c1)O[C@@H]1C[C@](O)(C(=O)O)C[C@@H](O)[C@H]1O [CHL, chlorogenic acid]
- growth of SMMC-7721 cells (MTT) [1]: no obvious effects
